System: MS2 coat protein
Experiment: apparent Kd, MS2 coat protein; higher = weaker binding; RNA-MaP array; FMN 200 µM where present
Method in brief: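 Binding was read on Illumina sequencing-chip clusters where stalled E. coli RNA polymerase had transcribed each design. A titration of SNAP-549-labelled MS2 coat protein began at 0.7 or 1.5 nM and doubled to 3 µM, once without ligand and once with constant ligand, in 100 mM Tris-HCl pH 7.5, 80 mM KCl, 4 mM MgCl2, BSA, DTT, yeast tRNA and Tween-20. The apparent Kd is the median of filtered per-cluster binding-curve fits, based on green signal normalised to red-channel RNA signal and control-cluster median Fmax.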

[1] = designed as: OFF switch for flavin mononucleotide, no ligand
[2] = ligand present: flavin mononucleotide, designed as: OFF switch for flavin mononucleotide
[3] = designed as: ON switch for flavin mononucleotide, no ligand
[4] = ligand present: flavin mononucleotide, designed as: ON switch for flavin mononucleotide

Sequence	apparent Kd [1] [nM]	apparent Kd [2] [nM]	apparent Kd [3] [nM]	apparent Kd [4] [nM]
CGGAGGUCAGGAUAUGCAUGGCGGGACUUGCGUCGUGGCGUGCAGAAGGGACAUGAGGAUCACCCAUGUGGAGU	147	216		
GCCUCAUAGUAGAAGGGACUUAGACAGUAAAGUUUAUAGAGGAAAUAACAUGAGGAUCACCCAUGUCAGGAUAUACUAAGAGGC	7.42	9.47		
GGACGUCACUCAAACAAUUAAACAUGAGGAUCACCCAUGUCACAGGAUAUGGAUCCUAAUUGGAUCCAGAAGGGUGAGACGUCC			251	222
AUAGUGCGCGAGAAGGACGUACCACAUGUGGAUCACCUAUAUAAGGAACGUAGGAUAUUGCACAUGAGGAUCACCCAUGUGGAU			41.4	34.1
UUAACUCAUGUAGGAUAUGCAUGGCGAAGCUACGCAGAAGGACAUGAGGAUCACCCAUGUUCUAGCGUCUGAGAACAGAUGCAA	49.2	400		
AAGCACAGAGGAUAUACAUGGGUGAUAAAAAAAAUGUAAAAACAUGAGGAUCACCCAUGUAGAAGGCUGUGCAA	22.6	16.5		
ACCACGUUAGCGAUAUGAUCGAGAGAUCAUGUCGCUAAUUUUAGAAGGACAUGAGGAUCACCCAUGUAGGAUAUGGGACGUGGA			14.7	7.88
AGCCUACAUGAGGAUCACCCAUGUCAGGAUAUCUCGCAACGUGUCAAGUUCACGUCGCAGAGAAGGGACUCGGG	55.7	54		
ACUUUUUAUGGACAUGAGGAUCACCCAUGUGCCUUGGGCCUCAAGGAUAUAGUAAUUGUCGUGUACUAGAAGGUGAAGCCAUUA			77.2	27.9
GGUUGACAAAGUCAACCAUAACGAACAUGAGGAUCACCCAUGUAGGAUAUGCUACUCAAAGAGUAGCAGAAGGACAUGUGUCUU	32.6	161		
GCAGCGUAUGUAGGAUAUCGGUCAGUUUCUGAUCGAGAAGGACAUGAGGAUCACCCAUGUAAAUUUCCGACUUUGUCGGGCUGC	7.04	8.73		
CUAGUAUAUCAGGAUAUGAUUUUAUAUAUUGGAUCAGAAGGGAUAACAUGAGGAUCACCCAUGUUGUGGAGUGA	110	360		
AUCAGCUCGUCAGGAUAUACGGCACUGCGUCAGCAGUGUGGUAAGAUCACAUGAGGAUCACCCAUGUAGAAGGGACGAGCUGAU	8.06	84.6		
CCUGGUUGGUAAGGAUAUCCUACACUAUUCUGACCCGUGCAAGCUACAUGAGGAUCACCCAUGUGGGAGAAGGUGCGUCAACGU	12.8	12		
CAGGUUAGAGGAUAUACGUAGGUACAGAUCUGUGUGUUCCUACAUGAGGAUCACCCAUGUAGAAGGCUAUCCUG	69.8	208		
GUUAACGCAUGAGGAUAUGCUCACAUUUCAAGAGCAGAAGGUAUGUCUAUAGACAUGAGGAUCACCCAUGUAUUUAUCAUUGAA			166	42.5
CGGAUCGCAUGAGGAUAUGGUCAGCUUUGCUGACCAGAAGGCAUGUCAUAAGACAUGAGGAUCACCCAUGUAGUUAAGAUCCGA			576	46.3
GUGUACAGAGGAUAUACUUGAAUCUAGCGAAGCUAGGUUCGACAUGAGGAUCACCCAUGUAGAAGGCUGUACAC	12.7	17.4		
GGAAAACAUGAGGAUCACCCAUGUGAGGAUAUCGAUGUCCAAGAAAAAGUGCGGGACUCGAGAAGGCACUUGGA	58.9	36.8		
UUGAGGUGUCAAGGAUAUGCUACCGUUUCGGUAGCAGAAGGUGAUCACAUGAGGAUCACCCAUGUAUGCAUGCGUGAGCGUGCU			45.6	285
CCUCCACAUUAGGAUAUCGUCACAGAAAUGUGACGAGAAGGAAUGACAUGAGGAUCACCCAUGUUAUCGUGAUG	21.2	54.9		
UUUAGUUCAGGAUAUGUAGAUUUUAACAUGAGGAUCACCCAUGUAGAUCCUGAUCCUGCUACAGAAGGAAAGAUUU	26.9	25.5		
AAAUUAAGAAGAGGAUAUUGACAUGAGGAUCACCCAUGUAUUUGGGAGUGUUUACUGAAUUCUUACGAGAAGGUUUACGAACUU	278	211		
AAAUUUAACGAAGGAUAUGCUGACAUGAGGAUCACCCAUGUGUGCUUUGUGUUGCUGAAAUGGGAGCAGAAGGUCGUAUACAUA		128		

Sequence	apparent Kd [1] [nM]	apparent Kd [2] [nM]	apparent Kd [3] [nM]	apparent Kd [4] [nM]
GCUCUGUUAGGAUAUUUCGGCAUAGGUAUAACUUAAGCGUGAGAGAAGGAACAUGAGGAUCACCCAUGUUAAUC	19.9	77.5		
GCCAUCGCAUGAGGAUAUGCUCCGGUUUCCGGAGCAGAAGGUAUGUCAUAAGACAUGAGGAUCACCCAUGUAGUUAAGAUGGCA			252	30
UAUACUUACGAAGGAUAUGGUUACAUGAGGAUCACCCAUGUAUGUAUAUUGAUCUAGUAUUUUAACCAGAAGGUCGUGAGUAUA	65.5	53.4		
AUAAAACAUGAGGAUCACCCAUGUCAACAAAGUCGAGGAUAUGGGCAAAUAAAAUAAGAACCAGAAGGCGUAUAAU				94.3
CGGGCGCCGAAGGGCGAAAGCCCACAUGAGGAUCACCCAUGUAGAAGGAGGGAAGAAACCAAAACCUAGGAUAUACAGGCGCCC	7.9	10.2		
CGUGACUCAGGAUAUCUAUAGUAUCACAUGAGGAUCACCCAUGUCCAGCGAAAGCUGGAGGGAGAAGGGAGUCACG	266	53.9		
CGUAGGAUCCAGAAGGCAUGAAACAUGAGGAUCACCCAUGUAAAAGACAUGAGGAUAUGGAUCCUACGAAAAGUGCGAAAGCAC			3.69	3.4
CUCUUGUCAGGAUAUGCUGCUCGUCACGAAAGUGAUGAGUAGCAGAAGGGACAUGAGGAUCACCCAUGUAAAUA	53.7	17.5		
UUAAUAAAGUAAGGAUAUACAUGAGGAUCUCUCGUAGAAGGUACUAUACAUGAGGAUCACCCAUGUGCCGGUCCGUAGACUGGA			387	796
ACAUGAGGAUCACCCAUGUUCGUUGAAGAAGGUACGUAUGGCUGUGGCAGGAAUAUAGUUAUAUGUAAGGAUAUUCUCAUAAUU			13.1	7.11
GGUAUCUCCCGUGAGGAUAUGCGGCGUAGAACAUGAGGAUCACCCAUGUCCUUCGAAUGGGUUACGCAGAAGGCACGACGGUACC			33.3	18.5
GGAGCCGGUACUGAGGAUAUUCAUAUUAAAACAUGAGGAUCACCCAUGUAGGCCAGAAGGCCUUGGGAGAAGGCAGGCCAGCUCG			378	31.4
GUUAAUUAGUGAGGAUAUACAGUAUUUAAUACUGUAGAAGGCACAAUCCUCAAGACAUGAGGAUCACCCAUGUGAUAAUAAGCU	35.4	139		
AAGAAGGCAGGAUAUACAAAAUAAAAGAAAAGAAAGAAAGAACAUGAGGAUCACCCAUGUAGAAGGGUCAAGAA	59.3	66.1		
AGUGCGUAUGUGAGGAUAUGCUGGUCCUUGGAUCGGCAGAAGGCACAUGAGGAUCACCCAUGUGGUGUCGUACC	244	34		
GAUAGAGAGCAGGAUAUCUUGGGUAAGUAUCGUAGAGAAGGGCUCACAUGAGGAUCACCCAUGUGGUCCUAGAU	12.7	29.5		
CUACCUUAUGAGAAGGCGAUCAUGAAACAUGAUCGAGGAUAUCAUGUAAACAUGAGGAUCACCCAUGUAUGGGUAUUAUGGUAA			106	24.4
UUUAGUUGCGGGCAGGAUAUGUAUUAAAAUACAUGAGGAUCACCCAUGUGUGGGUAUAACACCCAACAGAAGGGCCAAUCGCGAC			132	18.3
AGUUUUGUACAUGAGGAUCACCCAUGUUAAUAUGUGGUAGUCAGAAGGCAUUGUUAGAGUAUAUAUGAGGAUAUGAUUAGUCAG			58.3	27.9
GGCUUAAACACAGGAUAUAGUCUUAGGGCGAGACUAGAAGGGUGAAGUUCUCAUACAUGAGGAUCACCCAUGUCACGGAGGCUA			45.1	169
AGAUAACACCAGAAGGACAUGAGGAUCACCCAUGUAGGAUAUGGGCAUCACUCGAGAAAGAUACGACCAAAGGGACACGCGGUC			124	9.97
AGCUACGUUUCGUAGCAGCUAGGUGAGGAUAUUCAAUUUUUCACAUGAGGAUCACCCAUGUAUGAAAAGAAGGCGCCUAGAAAG			4.45	4.04
AGUGUCAUCGAGAAGGCCUCAUGAACAUGAGGAUCACCCAUGUAAAAUGGGAGGAUAUCGAUGAUACAGCUACGUUUCGUAGCA			74.4	28.5
AAUGUGUCAGGAUAUAGUAGACUCCUUGGAACGGUAGUCAGUUAGAAGGGACAUGAGGAUCACCCAUGUCGAGU	19.3	19.6		

Reference: the EternaBench riboswitch data
